Measurements as given in ChEMBL document CHEMBL4257532, “Synthesis and antitumoral activity of novel analogues monastrol-fatty acids against glioma cells” (Medchemcomm, 2018).
Calls of active or inactive are those of the source. No cut-off for these calls is given here.

Experiments:
[1] = tested on: C6; experiment: Cytotoxicity against rat C6 cells assessed as reduction in cell viability at 5 uM after 48 hrs by MTT assay relative to control; format: functional
How it was run: (§1)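 C6 rat glioma cells in DMEM/10% FBS at 37 °C, 5% CO2. Seeded at 1 × 10^4 cells/well and exposed 48 h to 5–50 μM in DMSO, with a 1% DMSO vehicle control. MTT added at 0.5 mg/mL final for 60 min at 37 °C. Formazan dissolved in DMSO and read at 492 nm. Viability expressed as % of control. IC50 by linear regression of % inhibition against log concentration.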

[2] = tested on: C6; experiment: Potency index, ratio of monastrol-palmitic acid IC50 to compound IC50 for cytotoxicity against rat C6 cells; format: functional
[3] = tested on: C6; experiment: Cytotoxicity against rat C6 cells assessed as reduction in cell viability after 48 hrs by MTT assay; format: functional, cell-based; conditions: for IC50: C6, 48 h; how it was run: as §1
[4] = tested on: C6; experiment: Antiproliferative activity against rat C6 cells at 5 to 50 uM after 48 hrs by Neubauer chamber method; format: functional, cell-based
How it was run: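 C6 rat glioma cells (ATCC) grown in DMEM/10% FBS with penicillin/streptomycin and Fungizone at 37 °C, 5% CO2. Plated at 5 × 10^3 cells/well and treated 48 h with 5, 10, 25 or 50 μM, dissolved in DMSO. Vehicle control was 1% DMSO. Cells then trypsinized and aliquots counted in a Neubauer chamber. ANOVA with Tukey post-test versus control.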

[5] = tested on: C6; experiment: Cytotoxicity against rat C6 cells assessed as reduction in cell viability at 10 uM after 48 hrs by MTT assay; format: functional, cell-based; how it was run: as §1

Compound	Activity [1]	Ratio IC50 [2]	Activity [3]	IC50 [3] [µM]	Activity [4]	Activity [5]
CCCCCCCCCCCCCCCC1=C(C(=O)OC)C(c2cccc(O)c2)NC(=S)N1 (stereo not drawn)	50%	2.5	Dose-dependent effect	5.11	Active	–
CCOC(=O)C1=C(C)NC(=S)NC1c1cccc(O)c1 (stereo not drawn) [MONASTROL]	–	–	–	87.8	Active	–
CCCCCCCCCCCCCCCCCC1=C(C(=O)OC)C(c2cccc(O)c2)NC(=S)N1 (stereo not drawn)	50%	2.5	Dose-dependent effect	6.85	Active	–
CCCCCCCC/C=C\CCCCCCCC1=C(C(=O)OC)C(c2cccc(O)c2)NC(=S)N1 (stereo not drawn)	–	–	–	38.4	Active	–
CCCCCCCCCCCCCCCC1=C(C(=O)OC)C(c2cccc(O)c2)NC(=O)N1 (stereo not drawn)	Active	–	–	79.4	Active	–
CCCCCCCC/C=C\CCCCCCCC1=C(C(=O)OC)C(c2cccc(O)c2)NC(=O)N1 (stereo not drawn)	–	–	–	166	Active	Active
CCCCCCCCCCCCCCCCCC1=C(C(=O)OC)C(c2cccc(O)c2)NC(=O)N1 (stereo not drawn)	Active	–	–	21.8	Active	–
